Bioassay records: PubChem, several laboratories
hiPSC survival = increases survival of single human iPS cells; 360,000 tested, 0.044% active; AID 602274; hiPSC single-cell survival, ATPlite luminescence; 100% = ROCK inhibitor wells, 0% = DMSO; survival enhancement, % at 20 µM; in the data active = survival enhancement above about 18%;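 note: cells exposed to compounds for 16 hours before the ATP read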
MC4R barr agon = activates human MC4R beta-arrestin recruitment; P32245; U2OS MC4R beta-arrestin complementation, luminescence; percent of melanotan II response, DMSO zero; activation, % at 8.9 µM; 360,000 tested, 0.98% active; AID 540308;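 active = activation above a per-plate cutoff, the mean activation of sample wells on that plate plus 3 SD, cut at about 8% in these data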
Target sequence (P32245 whole entry, looked up): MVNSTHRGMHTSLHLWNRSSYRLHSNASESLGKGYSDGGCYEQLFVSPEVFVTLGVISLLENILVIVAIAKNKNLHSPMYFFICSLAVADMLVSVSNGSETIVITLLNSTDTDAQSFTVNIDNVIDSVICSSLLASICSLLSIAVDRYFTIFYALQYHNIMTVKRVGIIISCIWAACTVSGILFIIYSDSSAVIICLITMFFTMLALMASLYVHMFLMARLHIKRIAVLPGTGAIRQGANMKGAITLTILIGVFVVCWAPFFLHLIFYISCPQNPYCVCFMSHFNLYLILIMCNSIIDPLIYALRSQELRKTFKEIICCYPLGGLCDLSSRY
Tb MetRS inh = Trypanosoma brucei MetRS inhibition; purified T. brucei MetRS, ATP depletion, Kinase-Glo luminescence; inhibition, % at 11.9 µM; 360,000 tested, 0.4% active; AID 624268;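 active = inhibition above a per-plate cutoff of the control wells' mean inhibition plus 3 SD, cut at about 5.5% in these data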;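 note: 0% = DMSO wells median and 100% = median of wells with control inhibitor compound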
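Material: T. brucei methionyl-tRNA synthetase, purified; reagent: substrates ATP, L-methionine and bulk Escherichia coli tRNA; dosing: 11.9 µM single point; timing: 15 min plus 2 h at 25 °C; detection: luminescence of leftover ATP; evaluation: % inhibition; control set: DMSO-only wells as low control; replicates: singlicate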
MC4R antagonist = human MC4R antagonism in cAMP assay; AID 540295; 360,000 tested, 0.48% active; inhibition, % at 6.5 µM; MC4R-expressing cells, MTII-stimulated cAMP, LANCE TR-FRET;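 active = inhibition above its plate's cutoff, the mean of tested wells on that plate plus 3 SD, cut at about 29% in these data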;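 note: 0% = Melanotan II alone and 100% = Melanotan II plus saturating MCL0020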
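Assay system: U2OS cells stably expressing human melanocortin 4 receptor (MC4R) / Dosing: 6.5 µM / Timing: compound 30 min, challenge 1 h, detection 1 h / Measured by: Eu-cAMP/anti-cAMP TR-FRET, emission 671 nm / Replicates: singlicate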
Exocytosis inh = blocks lytic granule exocytosis | 360,000 tested, 0.66% active | AID 651702 | TALL-104 LAMP-1 surface exposure, flow cytometry; cells stimulated with thapsigargin and PMA | inhibition, % at 10 µM;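 active = inhibition above about 55%, limit read from the data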
ABCB6 inh 2 = inhibitors of human ABC transporter ABCB6 | fluorescence ratio to DMSO, % at 10 µM | 360,000 tested, 0.19% active | K562-ABCB6 porphyrin accumulation, flow cytometry, 1 h; active compounds read low | AID 602162;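 active = fluorescence ratio to DMSO below 75%, the collection mean minus 3 SD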;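 note: signal is porphyrin accumulated inside mitochondria; 100% equals median channel fluorescence of DMSO control wells; lower ratio means ABCB6 inhibition with less porphyrin fluorescence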
* marks the source's active call; other numbers are inactive results; i = inactive; ! = not active in a repeat. Sampled rows, rich in hits. Any-hit rate of the full collection: about 2.6%.

SMILES | hiPSC survival | MC4R barr agon | Tb MetRS inh | MC4R antagonist | Exocytosis inh | ABCB6 inh 2
COC(=O)c1ccccc1S(=O)(=O)N1CCC(C(=O)N(C)CCOc2ccccc2)CC1 | 0 | 1 | 0 | -2 | -3 | 104
CCOC(=O)CN1C(=O)Nc2ccc(Br)cc2C1c1ccccc1 (stereo unspecified) | -2 | -1 | -1 | 11 | 0 | 92
O=C(COC(=O)/C=C/c1ccccc1[N+](=O)[O-])Nc1ccc(OCc2ccccc2)cc1 | 0 | 9.2* | 0 | -5 | -3 | 94
C/C(=N\N=C(/C)c1cccc(N)c1)c1cccc(N)c1 | -1 | 1 | 0 | 7 | 2 | 99
FC(F)(F)c1nc2ccccc2nc1N/N=C/c1c(Cl)cccc1Cl | 1 | 8.3* | -1 | -9 | -3 | 97
CCCCS(=O)(=O)N1CCCC(C(=O)Oc2ccccc2OC)C1 (stereo unspecified) | 0 | -1 | -1 | -2 | -15 | 93
COc1ccccc1N=C1NC(=O)/C(=C/c2ccc(N(C)C)cc2)S1 | -1 | -2 | 0 | -22 | 67* | 154
COc1cc(OC)c(OC)cc1CNC(=O)c1cccc(S(=O)(=O)N2CCc3ccccc3C2)c1 | 0 | -2 | 0 | 3 | 3 | 91
O=c1sc(N2CCN(c3ccccc3F)CC2)nc2ccsc12 | -2 | 6 | -1 | 4 | -7 | 98
Cc1ccc(NC(=O)CCNS(=O)(=O)c2cccc3nonc23)cc1Cl | 0 | -2 | 0 | 3 | -2 | 99
Cn1nc(C(F)(F)F)c2cc(C(=O)Nc3ccc(F)cc3)sc21 | 1 | 1 | 0 | 21 | 12 | 101
O=C(Nc1cccc(-c2cnc3ccccc3n2)c1)c1cccc(NC(=O)c2ccco2)c1 | 1 | 35* | -3 | -1 | 4 | 88
COc1cccc(N=c2oc3ccc(OC)cc3cc2-c2nc3ccccc3[nH]2)c1 | -3 | 8.5* | 0 | -15 | -3 | 94
COc1cccc(Nc2nc(N)nc(CCl)n2)c1 | 0 | 2 | 0 | 2 | 68* | 103
CCOc1ccc(Nc2oc(-c3ccc(Cl)cc3)nc2C#N)cc1 | -2 | 8.9* | 0 | -14 | -1 | 96
COc1ccc(-c2csc(/C(C#N)=C\c3ccc(O)c([N+](=O)[O-])c3)n2)cc1OC | 0 | -1 | 1 | 7 | 93* | 97
CC(=O)c1ccccc1NC(=O)COC(=O)CCCN1C(=O)c2cccc3cccc(c23)C1=O | 32* | 0 | -1 | -7 | 4 | 92
COc1cn(-c2ccccc2)nc1C(=O)Nc1ccc(C)cc1 | 1 | 0 | 1 | 18 | 29 | 99
O=C(COC(=O)c1cccc2ccccc12)Nc1ncc(C(F)(F)F)cc1Cl | -2 | 8.7* | -2 | -3 | 2 | 100
Nc1ccc(S(=O)(=O)c2cc(O)c3ccccc3c2O)cc1 | 1 | -2 | 0 | -9 | 88* | 95
COC(=O)C1=C(N)N(c2ccccc2F)C2=C(C(=O)CC(C)(C)C2)C1c1ccc(OC)c(OC)c1 (stereo unspecified) | 2 | -2 | -1 | -1 | -3 | 101
CC(C)c1ccc(OCC(O)CN2CCN(c3ccccc3)CC2)cc1 (stereo unspecified) | 3 | 8.9*! | 0 | -4 | 10 | 101
CCOC(=O)C1=C(O)/C(=C/c2cc(OC)c(OC)c(OC)c2)SC1=Nc1ccc(OC)cc1 | 0 | 8.3* | 0 | -7 | 1 | 82
COC(=O)c1cccc(C23CC4(C2)[C@H](CN(Cc2ccc(C(F)(F)F)cc2)[C@@H]4c2ccccc2)C3c2ccc(Cl)nc2)c1 (stereo partly specified) | -1 | 4 | 0 | -5 | 77* | 102
Cc1ccc(NC(=S)N/N=C/c2c(C)nn(-c3ccccc3)c2N2CCCC2)cc1 | -1 | 8.6* | 0 | 12 | -2 | 98
O=C(CCCN1C(=O)/C(=C\c2cccs2)SC1=S)Nc1ccccc1O | -2 | 8.9* | 0 | -3 | 3 | 89
Cc1[nH]n(-c2ccccc2)c(=O)c1N=Nc1cccc(Cl)c1 | -1 | 1 | 0 | 15 | -9 | 98
